Tests used:
[1] = Inhibition of 15N-Labeled beta lactamase TEM-1 G1u104Lys/Gly238Ser double mutant (unknown origin) over expressed in Escherichia coli BL21(DE3) cells by CENTA; set-up: species or system Bacteria
Method in brief: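 TEM-15 from E. coli expression, purified to >83% by SDS-PAGE. Hydrolysis of the chromogenic substrate CENTA (300 μM) monitored across two-fold inhibitor dilutions. IC50 obtained by fitting a dose-response curve.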

[2] = Noncompetitive inhibition of 15N-Labeled beta lactamase TEM-1 (unknown origin) over expressed in Escherichia coli BL21(DE3) cells by CENTA; set-up: species or system Bacteria
[3] = tested on: Bacteria; experiment: Inhibition of 15N-Labeled beta lactamase TEM-1 G1u104Lys/Gly238Ser double mutant (unknown origin) over expressed in Escherichia coli BL21(DE3) cells assessed as residual activity at 1 mM by CENTA relative to control
Method in brief: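 TEM-15 produced in E. coli, purified to >83% by SDS-PAGE, used at 56 nM. Inhibitor screened at 1 mM against hydrolysis of the chromogenic substrate CENTA (300 μM). Activity expressed relative to the positive control without inhibitor, as mean ± standard deviation of at least three replicates.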

[4] = Inhibition of 15N-Labeled beta lactamase TEM-1 (unknown origin) over expressed in Escherichia coli BL21(DE3) cells by CENTA; set-up: species or system Bacteria
Method in brief: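 IC50 against TEM-1 from CENTA (300 μM) hydrolysis using two-fold inhibitor dilutions; value derived by fitting a dose-response curve. Enzyme purity >83% by SDS-PAGE.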

[5] = Uncompetitive inhibition of 15N-Labeled beta lactamase TEM-1 (unknown origin) over expressed in Escherichia coli BL21(DE3) cells by CENTA; set-up: species or system Bacteria
[6] = Competitive inhibition of 15N-Labeled beta lactamase TEM-1 (unknown origin) over expressed in Escherichia coli BL21(DE3) cells by CENTA; set-up: species or system Bacteria
[7] = tested on: Bacteria; experiment: Inhibition of 15N-Labeled beta lactamase TEM-1 (unknown origin) over expressed in Escherichia coli BL21(DE3) cells assessed as residual activity at 1 mM by CENTA relative to control
Method in brief: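 TEM-1 (116 nM) screened with inhibitor at 1 mM, hydrolysis of chromogenic CENTA at 300 μM (~8× Km of 36 μM) followed. Activity expressed relative to positive control lacking inhibitor, mean ± standard deviation of at least three replicates. Enzyme purity >83% by SDS-PAGE.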

Structure (SMILES) | IC50 [1] [µM] | Ki [2] [µM] | Activity [3] [%] | IC50 [4] [µM] | Ki [5] [µM] | Ki [6] [µM] | Activity [7] [%]
O=C(O)CN1C(=O)[C@H](Cc2ccc(Br)cc2)N(Cc2ccc(Br)cc2)S1(=O)=O | 130 | 300 | 0 | 300 | 268 | 32 | 10
O=C(O)CN1C(=O)[C@H](Cc2ccc(F)cc2)N(Cc2ccc([N+](=O)[O-])cc2)S1(=O)=O | – | – | – | – | – | – | 101
O=C(O)CN1C(=O)[C@H](Cc2ccc(F)cc2)N(Cc2ccc(Br)cc2)S1(=O)=O | – | 510 | 53 | 510 | 455 | 55 | 34
COc1ccc(CN2[C@@H](Cc3ccc(Br)cc3)C(=O)N(CC(=O)O)S2(=O)=O)cc1 | – | – | – | – | – | – | 92
O=C(O)CN1C(=O)[C@H](Cc2ccc(Br)cc2)N(Cc2ccc([N+](=O)[O-])cc2)S1(=O)=O | – | – | – | – | – | – | 100
COc1ccc(CN2[C@@H](Cc3ccc(F)cc3)C(=O)N(CC(=O)O)S2(=O)=O)cc1 | – | – | – | – | – | – | 124
